According to ChEMBL document CHEMBL1136991, “Novel potent BRAF inhibitors: toward 1 nM compounds through optimization of the central phenyl ring” (J Med Chem, 2009):

Columns and labels:
[1] = molecular target: Serine/threonine-protein kinase pim-2 (Homo sapiens) (UniProt Q9P1W9); assay: Inhibition of PIM2 at 1 uM relative to control
[2] = molecular target: Tyrosine-protein kinase CSK (Homo sapiens) (UniProt P41240); assay: Inhibition of CSK at 1 uM relative to control
[3] = molecular target: MAP kinase-interacting serine/threonine-protein kinase 2 (Homo sapiens) (UniProt Q9HBH9); assay: Inhibition of MNK2 at 1 uM relative to control
[4] = molecular target: Tyrosine-protein kinase Lck (Homo sapiens) (UniProt P06239); assay: Inhibition of Lck at 1 uM relative to control
[5] = molecular target: Dual specificity tyrosine-phosphorylation-regulated kinase 1A (Homo sapiens) (UniProt Q13627); assay: Inhibition of DYRK1A at 1 uM relative to control
[6] = molecular target: T1, Aurora kinase C (Homo sapiens) (UniProt Q9UQB9); assay: Inhibition of Aurora C at 1 uM relative to control
T1 sequence (whole entry): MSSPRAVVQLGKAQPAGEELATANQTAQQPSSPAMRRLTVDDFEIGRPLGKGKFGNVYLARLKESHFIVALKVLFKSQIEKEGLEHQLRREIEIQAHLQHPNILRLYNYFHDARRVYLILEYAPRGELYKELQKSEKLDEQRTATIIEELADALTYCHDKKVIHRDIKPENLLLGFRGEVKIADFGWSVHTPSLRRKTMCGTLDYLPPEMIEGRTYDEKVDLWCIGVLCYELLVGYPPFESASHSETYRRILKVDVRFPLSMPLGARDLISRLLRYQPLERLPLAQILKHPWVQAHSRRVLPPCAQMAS

[7] = molecular target: T2, Eukaryotic elongation factor 2 kinase (Homo sapiens) (UniProt O00418); assay: Inhibition of EFK2 at 1 uM relative to control
T2 sequence (whole entry): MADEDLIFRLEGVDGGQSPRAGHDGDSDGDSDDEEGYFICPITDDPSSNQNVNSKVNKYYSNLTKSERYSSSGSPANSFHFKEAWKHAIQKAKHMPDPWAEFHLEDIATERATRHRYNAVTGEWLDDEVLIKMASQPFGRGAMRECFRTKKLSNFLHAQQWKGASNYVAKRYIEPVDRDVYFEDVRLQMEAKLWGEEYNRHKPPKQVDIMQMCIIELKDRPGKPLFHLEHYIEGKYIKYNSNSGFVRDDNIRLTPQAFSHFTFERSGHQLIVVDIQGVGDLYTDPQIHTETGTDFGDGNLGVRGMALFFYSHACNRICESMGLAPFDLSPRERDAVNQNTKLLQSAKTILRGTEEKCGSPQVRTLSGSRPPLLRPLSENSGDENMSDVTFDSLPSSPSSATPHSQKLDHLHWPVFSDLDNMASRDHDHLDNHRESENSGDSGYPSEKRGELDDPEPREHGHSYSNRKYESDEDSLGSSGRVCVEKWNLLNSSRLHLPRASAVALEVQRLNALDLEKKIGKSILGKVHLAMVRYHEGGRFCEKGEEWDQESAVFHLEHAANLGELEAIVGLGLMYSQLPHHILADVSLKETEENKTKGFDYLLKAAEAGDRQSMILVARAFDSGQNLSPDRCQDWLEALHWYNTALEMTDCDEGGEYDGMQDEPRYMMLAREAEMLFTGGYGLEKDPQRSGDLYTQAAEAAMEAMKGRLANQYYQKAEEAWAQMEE

[8] = molecular target: Ribosomal protein S6 kinase beta-1 (Homo sapiens) (UniProt P23443); assay: Inhibition of S6K1 at 1 uM relative to control
[9] = Inhibition of CK1 at 1 uM relative to control
[10] = molecular target: Serine/threonine-protein kinase PLK1 (Homo sapiens) (UniProt P53350); assay: Inhibition of PLK1 at 1 uM relative to control
[11] = molecular target: Ribosomal protein S6 kinase alpha-3 (Homo sapiens) (UniProt P51812); assay: Inhibition of RSK2 at 1 uM relative to control
[12] = molecular target: Serine/threonine-protein kinase B-raf (Homo sapiens, UniProt P15056, V600E); assay: Inhibition of BRAF V600E mutant
In short: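 Purified, isolated V600E BRAF enzyme assayed in vitro; potency reported as IC50.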

[13] = molecular target: Homeodomain-interacting protein kinase 3 (Homo sapiens) (UniProt Q9H422); assay: Inhibition of HIPK3 at 1 uM relative to control
[14] = molecular target: Ribosomal protein S6 kinase alpha-5 (Homo sapiens) (UniProt O75582); assay: Inhibition of MSK1 at 1 uM relative to control
Chain of Ribosomal protein S6 kinase alpha-5 (Homo sapiens) (O75582 whole entry, looked up): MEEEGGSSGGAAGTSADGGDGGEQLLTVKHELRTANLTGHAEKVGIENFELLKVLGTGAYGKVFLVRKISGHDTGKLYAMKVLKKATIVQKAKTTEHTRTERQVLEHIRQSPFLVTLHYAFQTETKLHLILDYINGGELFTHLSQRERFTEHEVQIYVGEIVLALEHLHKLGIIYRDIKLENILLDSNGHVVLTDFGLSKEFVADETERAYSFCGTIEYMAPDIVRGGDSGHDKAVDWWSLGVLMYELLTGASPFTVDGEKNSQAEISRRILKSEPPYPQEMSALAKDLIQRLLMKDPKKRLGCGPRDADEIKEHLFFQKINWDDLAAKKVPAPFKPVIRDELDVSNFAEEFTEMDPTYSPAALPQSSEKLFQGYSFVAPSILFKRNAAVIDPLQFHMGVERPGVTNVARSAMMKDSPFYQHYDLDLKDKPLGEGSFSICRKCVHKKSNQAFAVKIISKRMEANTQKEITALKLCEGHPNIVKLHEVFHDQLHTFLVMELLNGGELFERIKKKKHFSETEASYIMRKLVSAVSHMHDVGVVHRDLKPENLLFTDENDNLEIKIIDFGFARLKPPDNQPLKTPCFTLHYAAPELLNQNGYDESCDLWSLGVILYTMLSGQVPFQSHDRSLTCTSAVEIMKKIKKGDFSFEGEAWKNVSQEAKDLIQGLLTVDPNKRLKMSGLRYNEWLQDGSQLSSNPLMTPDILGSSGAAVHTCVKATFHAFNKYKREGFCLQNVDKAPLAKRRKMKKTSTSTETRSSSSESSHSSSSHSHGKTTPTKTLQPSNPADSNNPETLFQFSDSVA

Chain of Tyrosine-protein kinase CSK (Homo sapiens) (P41240 2-450 limits assumed): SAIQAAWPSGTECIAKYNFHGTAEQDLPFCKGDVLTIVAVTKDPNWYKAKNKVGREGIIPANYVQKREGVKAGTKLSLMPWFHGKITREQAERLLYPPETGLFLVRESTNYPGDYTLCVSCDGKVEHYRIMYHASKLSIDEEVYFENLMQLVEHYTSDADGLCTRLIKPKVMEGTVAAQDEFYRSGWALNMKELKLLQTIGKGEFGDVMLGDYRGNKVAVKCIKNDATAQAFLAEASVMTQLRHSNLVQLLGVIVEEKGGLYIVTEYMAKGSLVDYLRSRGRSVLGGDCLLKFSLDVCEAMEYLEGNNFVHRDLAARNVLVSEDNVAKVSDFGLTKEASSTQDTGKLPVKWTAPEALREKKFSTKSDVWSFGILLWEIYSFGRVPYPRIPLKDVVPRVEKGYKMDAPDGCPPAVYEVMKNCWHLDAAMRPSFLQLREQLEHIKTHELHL
Chain of Serine/threonine-protein kinase pim-2 (Homo sapiens) (Q9P1W9 whole entry, looked up): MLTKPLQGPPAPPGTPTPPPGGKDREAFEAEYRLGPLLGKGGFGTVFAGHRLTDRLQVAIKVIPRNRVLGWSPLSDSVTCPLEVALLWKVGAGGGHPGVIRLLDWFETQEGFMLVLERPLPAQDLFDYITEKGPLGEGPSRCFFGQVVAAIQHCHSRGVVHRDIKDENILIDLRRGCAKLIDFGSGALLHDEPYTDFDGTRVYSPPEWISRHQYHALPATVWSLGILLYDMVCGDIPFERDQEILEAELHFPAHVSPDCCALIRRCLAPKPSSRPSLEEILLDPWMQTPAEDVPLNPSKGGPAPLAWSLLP
Chain of Homeodomain-interacting protein kinase 3 (Homo sapiens) (Q9H422 whole entry, looked up): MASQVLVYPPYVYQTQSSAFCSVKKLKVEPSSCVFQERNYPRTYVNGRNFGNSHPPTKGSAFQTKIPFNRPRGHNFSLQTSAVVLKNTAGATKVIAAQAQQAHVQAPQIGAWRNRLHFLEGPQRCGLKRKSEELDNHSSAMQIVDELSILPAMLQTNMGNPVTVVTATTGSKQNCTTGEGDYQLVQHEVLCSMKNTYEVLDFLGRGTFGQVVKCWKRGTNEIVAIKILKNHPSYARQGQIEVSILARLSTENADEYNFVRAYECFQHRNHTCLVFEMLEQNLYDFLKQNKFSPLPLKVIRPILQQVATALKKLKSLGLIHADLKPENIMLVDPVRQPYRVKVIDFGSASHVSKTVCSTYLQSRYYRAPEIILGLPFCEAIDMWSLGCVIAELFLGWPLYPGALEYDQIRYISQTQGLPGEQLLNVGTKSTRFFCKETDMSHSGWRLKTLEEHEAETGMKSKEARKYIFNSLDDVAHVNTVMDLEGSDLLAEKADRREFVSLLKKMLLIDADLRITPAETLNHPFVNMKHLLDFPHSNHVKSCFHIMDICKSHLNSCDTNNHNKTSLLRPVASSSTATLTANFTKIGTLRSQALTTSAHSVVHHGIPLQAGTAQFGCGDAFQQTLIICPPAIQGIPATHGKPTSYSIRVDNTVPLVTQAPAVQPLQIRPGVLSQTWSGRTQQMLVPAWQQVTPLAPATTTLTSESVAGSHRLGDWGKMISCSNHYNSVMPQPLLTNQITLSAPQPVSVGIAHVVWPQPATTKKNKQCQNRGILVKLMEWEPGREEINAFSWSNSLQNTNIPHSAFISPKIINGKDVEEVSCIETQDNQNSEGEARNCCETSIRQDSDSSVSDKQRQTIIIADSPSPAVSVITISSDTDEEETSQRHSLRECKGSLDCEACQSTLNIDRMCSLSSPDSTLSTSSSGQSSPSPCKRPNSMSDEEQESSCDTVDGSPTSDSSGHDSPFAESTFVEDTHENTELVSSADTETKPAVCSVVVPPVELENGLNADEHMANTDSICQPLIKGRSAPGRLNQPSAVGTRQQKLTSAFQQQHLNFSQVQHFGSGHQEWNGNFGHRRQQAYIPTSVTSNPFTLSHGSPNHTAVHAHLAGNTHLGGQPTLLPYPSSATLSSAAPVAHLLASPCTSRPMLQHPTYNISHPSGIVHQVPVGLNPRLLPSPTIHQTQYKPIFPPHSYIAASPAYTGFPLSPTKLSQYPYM
Chain of MAP kinase-interacting serine/threonine-protein kinase 2 (Homo sapiens) (Q9HBH9 whole entry, looked up): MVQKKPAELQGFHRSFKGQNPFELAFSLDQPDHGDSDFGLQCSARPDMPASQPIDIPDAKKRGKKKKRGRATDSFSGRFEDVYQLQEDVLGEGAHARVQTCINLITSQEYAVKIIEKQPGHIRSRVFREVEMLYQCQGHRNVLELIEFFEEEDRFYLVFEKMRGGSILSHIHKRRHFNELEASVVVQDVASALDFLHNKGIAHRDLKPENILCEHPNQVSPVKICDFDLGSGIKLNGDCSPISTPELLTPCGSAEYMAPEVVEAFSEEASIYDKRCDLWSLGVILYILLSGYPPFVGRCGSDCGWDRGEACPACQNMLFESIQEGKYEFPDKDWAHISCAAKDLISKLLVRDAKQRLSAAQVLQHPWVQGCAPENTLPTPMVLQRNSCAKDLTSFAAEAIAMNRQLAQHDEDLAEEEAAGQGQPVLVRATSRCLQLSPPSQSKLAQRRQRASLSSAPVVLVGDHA
Chain of Serine/threonine-protein kinase B-raf (P15056 2-766 V600E limits assumed): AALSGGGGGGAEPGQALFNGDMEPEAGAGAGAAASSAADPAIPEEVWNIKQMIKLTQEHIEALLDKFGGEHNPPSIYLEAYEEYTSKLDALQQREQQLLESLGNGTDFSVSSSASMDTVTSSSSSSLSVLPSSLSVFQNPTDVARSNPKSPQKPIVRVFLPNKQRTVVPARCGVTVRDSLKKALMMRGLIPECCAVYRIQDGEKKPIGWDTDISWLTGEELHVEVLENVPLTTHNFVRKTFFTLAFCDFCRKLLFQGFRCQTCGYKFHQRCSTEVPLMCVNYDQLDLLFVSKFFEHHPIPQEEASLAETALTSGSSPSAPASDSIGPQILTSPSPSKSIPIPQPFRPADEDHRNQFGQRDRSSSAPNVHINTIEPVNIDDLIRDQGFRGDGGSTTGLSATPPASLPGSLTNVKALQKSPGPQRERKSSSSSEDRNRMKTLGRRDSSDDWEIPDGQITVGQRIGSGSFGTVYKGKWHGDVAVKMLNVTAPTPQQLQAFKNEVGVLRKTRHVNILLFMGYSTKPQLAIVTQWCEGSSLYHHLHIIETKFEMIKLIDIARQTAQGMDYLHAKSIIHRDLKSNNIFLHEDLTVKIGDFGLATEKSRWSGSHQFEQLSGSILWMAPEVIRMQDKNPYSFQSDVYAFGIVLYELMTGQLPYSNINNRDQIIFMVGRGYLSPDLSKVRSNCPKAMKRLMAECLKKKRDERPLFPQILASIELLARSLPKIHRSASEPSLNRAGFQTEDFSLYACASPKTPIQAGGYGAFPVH
Chain of Ribosomal protein S6 kinase alpha-3 (Homo sapiens) (P51812 whole entry): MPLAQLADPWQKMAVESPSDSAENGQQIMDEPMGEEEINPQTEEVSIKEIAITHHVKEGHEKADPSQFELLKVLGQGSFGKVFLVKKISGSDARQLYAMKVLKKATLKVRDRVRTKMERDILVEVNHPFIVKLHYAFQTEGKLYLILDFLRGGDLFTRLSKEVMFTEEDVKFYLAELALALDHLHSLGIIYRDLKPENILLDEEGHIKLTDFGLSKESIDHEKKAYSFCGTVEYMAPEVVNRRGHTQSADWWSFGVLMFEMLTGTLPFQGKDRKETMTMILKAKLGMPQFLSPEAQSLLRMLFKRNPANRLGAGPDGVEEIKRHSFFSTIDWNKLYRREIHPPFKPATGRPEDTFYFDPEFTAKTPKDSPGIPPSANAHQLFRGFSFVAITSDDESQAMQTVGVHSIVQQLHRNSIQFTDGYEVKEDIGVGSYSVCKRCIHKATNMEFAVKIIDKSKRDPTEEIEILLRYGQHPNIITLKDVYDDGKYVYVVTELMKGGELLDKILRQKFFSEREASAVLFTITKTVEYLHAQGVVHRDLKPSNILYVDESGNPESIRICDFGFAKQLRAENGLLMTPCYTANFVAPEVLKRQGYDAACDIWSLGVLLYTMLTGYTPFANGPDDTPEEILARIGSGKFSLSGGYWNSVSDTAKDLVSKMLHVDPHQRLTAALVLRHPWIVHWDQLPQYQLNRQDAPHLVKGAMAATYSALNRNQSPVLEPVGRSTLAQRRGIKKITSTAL

residual activity [1]	residual activity [2]	residual activity [3]	residual activity [4]	residual activity [5]	residual activity [6]	residual activity [7]	residual activity [8]	residual activity [9]	residual activity [10]	residual activity [11]	IC50 [12]	residual activity [13]	residual activity [14]	SMILES
100%	50%	100%	< 25%	100%	75%	100%	100%	75%	75%	75%	79 nM	100%	75%	CC(C)(C)c1cccc(NC(=O)Nc2ccc(Oc3ccnc4[nH]c(=O)[nH]c34)c3ccccc23)c1
100%	< 25%	100%	< 25%	100%	< 25%	75%	75%	100%	100%	100%	37 nM	100%	75%	O=C(Nc1cc(C(F)(F)F)ccc1F)Nc1ccc(Oc2ccnc3[nH]c(=O)[nH]c23)c2ccccc12
100%	< 25%	100%	< 25%	100%	50%	100%	100%	75%	100%	100%	1 nM	100%	100%	CSc1cc(Oc2ccnc3[nH]c(=O)[nH]c23)ccc1NC(=O)Nc1cccc(C(F)(F)F)c1
